ChEMBL document CHEMBL2396602, “Discovery of N-(4'-(indol-2-yl)phenyl)sulfonamides as novel inhibitors of HCV replication” (Bioorg Med Chem Lett, 2013)
Activity calls are given as the source filed them. No cut-off for these calls is given here.

How the values were obtained:
[1] = Cytotoxicity against human HuH7 cells after 2 days by MTS assay; assay type: cell-based, Huh-7
Method in brief: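 MTS cell proliferation assay run in parallel with the luciferase replicon assay in the same genotype 1b replicon-bearing Huh7 cells (5000 cells/well, 0.5% DMSO final, 37 °C); CC50 derived.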

[2] = system: Hepatitis C virus; test: Antiviral activity against Hepatitis C virus genotype 1b infected in human HuH7 cells assessed as inhibition of viral replication after 2 days by luciferase reporter gene assay; assay type: functional, organism-based, Hepacivirus hominis; settings: Huh-7, 48 h
Method in brief: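 Huh7 cells carrying a genotype 1b bicistronic HCV replicon plated at 5000 cells/well, kept subconfluent; compound added at 0.5% DMSO final, incubated at 37 °C; luciferase read after 2 days; EC50 from dose response.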

[3] = system: Rattus norvegicus; test: Oral bioavailability in Sprague-Dawley rat at 3 mg/kg; assay type: ADME, organism-based; settings: in vivo
Method in brief: (§1)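 Female Sprague–Dawley rats dosed with compound in PEG-300 solution, 3 mg/kg orally or 1 mg/kg intravenously; pharmacokinetic parameters derived from plasma exposure after each route.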

[4] = system: Rattus norvegicus; test: AUC (0 to infinity) in Sprague-Dawley rat at 3 mg/kg, po; assay type: ADME, organism-based, Plasma; parameters: dose 3 mg/kg, route oral, time infinity; settings: in vivo; method in brief: as §1
[5] = Cmax in Sprague-Dawley rat at 3 mg/kg, po; assay type: ADME, organism-based; parameters: dose 3 mg/kg, route oral; settings: in vivo; method in brief: as §1
[6] = Selectivity index, ratio of CC50 for human HuH7 cells to EC50 for Hepatitis C virus subtype 1b; assay type: toxicity, cell-based, Huh-7; settings: read-out: Ratio CC50/EC50
Method in brief: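 Ratio of CC50 from the MTS assay to EC50 from the luciferase assay, both in genotype 1b bicistronic replicon Huh7 cells run in parallel.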

[7] = system: Hepatitis C virus; test: Antiviral activity against Hepatitis C virus genotype 1b infected in human HuH7 cells assessed as reduction in HCV RNA after 3 days by RT-PCR analysis; assay type: functional, organism-based, Hepacivirus hominis; settings: Huh-7, 72 h
Method in brief: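 Huh7 cells with a genotype 1b monocistronic replicon seeded at 5000 cells/well; compound at 0.5% DMSO final, 37 °C; cells harvested 3 days after dosing; replicon RNA measured by real-time RT-PCR, normalised to GAPDH RNA.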

[8] = Half life in Sprague-Dawley rat at 1 mg/kg, iv; assay type: ADME, organism-based; parameters: dose 1 mg/kg, route intravenous; settings: in vivo; method in brief: as §1
[9] = system: Hepacivirus hominis; test: Inhibition of HCV protease up to 10 uM
[10] = Volume of distribution at steady state in Sprague-Dawley rat at 1 mg/kg, iv; assay type: ADME, organism-based; parameters: dose 1 mg/kg, route intravenous; settings: in vivo, read-out: Vdss; method in brief: as §1
[11] = Intrinsic clearance in human liver microsomes at 1 uM by LC/MS analysis; assay type: ADME, Microsome; settings: read-out: CLH
Method in brief: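 Compound at 1 µM incubated with human liver microsomes (0.5 mg/mL protein) for 0, 10, 20, 30 and 60 min with 1 mM EDTA, 3 mM MgCl2, 1.3 mM NADP, 3.3 mM D-glucose-6-phosphate and 1 unit/mL glucose-6-phosphate dehydrogenase.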

| Structure (SMILES) | CC50 at 48 h [1] [µM] | EC50 [2] [µM] | other results |
| --- | --- | --- | --- |
| CCn1c(-c2ccc(NS(=O)(=O)CC)cc2)c(C#N)c2cc(OC)c(OC)cc21 | > 100 | 4 |  |
| CCS(=O)(=O)Nc1ccc(-c2c(C#N)c3ccc(OC(F)F)cc3n2C(C)C)cc1 | 12 | 0.2 |  |
| CCn1c(-c2ccc(NS(=O)(=O)CC)cc2)c(C#N)c2ccc(COC)cc21 | > 100 | 5 |  |
| CCCn1c(-c2ccc(NS(=O)(=O)C3CC3)cc2)c(C#N)c2ccc(OC(F)F)cc21 | > 100 | 0.25 |  |
| COc1ccc(-n2cc([N+](=O)[O-])c3ccc(OC)cc32)cc1 |  | 50 |  |
| CCn1c(-c2ccc(NS(=O)(=O)CC)cc2)c(C#N)c2ccc(C(=O)O)cc21 | > 100 | > 11 |  |
| N#Cc1c(-c2ccc(NS(=O)(=O)C3CC3)cc2)n(CC2CC2)c2cc(OC(F)F)ccc12 | 25 | 0.17 | F [3]: 58%; AUC [4]: 6.8 µM·h; Cmax [5]: 770 ng/mL; selectivity ratio [6]: 147; EC50 [7]: 0.18 µM; half-life [8]: 6.3 h; inhibition [9]: inactive; Vd [10]: 2.2 L/kg; CLint scaled at 1 µM [11]: < 1 mL/min/kg |
| CCn1c(-c2ccc(C(N)=O)cc2)c(C#N)c2ccc(OC)cc21 | > 100 | 7.8 |  |
| CC(C)n1c(-c2ccc(NS(=O)(=O)C3CC3)cc2)c(C#N)c2ccc(OC(F)F)cc21 | 13 | 0.075 |  |
| CC(C)S(=O)(=O)Nc1ccc(-c2c(C#N)c3ccc(OC(F)F)cc3n2CC2CC2)cc1 | 22 |  |  |
| CCn1c(-c2ccc(N3CCNS3(=O)=O)cc2)c(C#N)c2ccc(OC)cc21 | 30 | 0.9 |  |
| CCOc1ccc(-c2c(C#N)c3ccc(OC)cc3n2CC)cc1 | > 100 | 3 |  |
| CCn1c(-c2ccc(S(C)(=O)=O)cc2)c(C#N)c2ccc(OC)cc21 | 42 | 2.6 |  |
| CCn1c(-c2ccc(NS(=O)(=O)CC)cc2)c(C#N)c2ccc(OC(F)(F)F)cc21 | 24 | 0.17 | selectivity ratio [6]: 141 |
| CCn1c(-c2ccc(NC(C)=O)cc2)c(C#N)c2ccc(OC)cc21 | 89 | 1.3 |  |
| CCn1c(-c2ccc(NS(=O)(=O)CC)cc2)c(C#N)c2ccc(C(F)(F)F)cc21 | 18 | 0.36 | selectivity ratio [6]: 50 |
| N#Cc1c(-c2ccc(NS(=O)(=O)C3CC3)cc2)n(C2CCC2)c2cc(OC(F)F)ccc12 | 20 | 0.19 |  |
| CCn1c(-c2ccc(N3CCCS3(=O)=O)cc2)c(C#N)c2ccc(OC)cc21 | > 50 | 2 |  |
| CCn1c(-c2ccc(NS(=O)(=O)CC)cc2)c(C#N)c2ccc(OC)cc21 | 62 | 0.47 | selectivity ratio [6]: > 130 |
| CCn1c(-c2ccc(NS(=O)(=O)CC)cc2)c(C#N)c2ccc(CN3CCOCC3)cc21 | 35 | 3 |  |
| CCn1c(-c2ccc(NC(=O)c3ccccc3)cc2)c(C#N)c2ccc(OC)cc21 | > 100 | > 100 |  |
| CCn1c(-c2ccc(NS(=O)(=O)CC)cc2)c(C#N)c2ccc(CO)cc21 | 60 | 3.5 |  |

| Structure (SMILES) | CC50 at 48 h [1] [µM] | EC50 [2] [µM] | other results |
| --- | --- | --- | --- |
| CCn1c(-c2ccc(N)cc2)c(C#N)c2ccc(OC)cc21 | 100 | 7.7 |  |
| CCn1c(-c2ccc(NS(=O)(=O)C3CC3)cc2)c(C#N)c2ccc(OC(F)F)cc21 | 23 | 0.1 |  |
| CCn1c(-c2ccc(NS(=O)(=O)CC)cc2)c(C#N)c2ccc(OCCF)cc21 | 39 | 0.59 | selectivity ratio [6]: 66 |
| CCn1c(-c2ccc(NS(=O)(=O)CC)cc2)c(C#N)c2cc(Cl)ccc21 | 40 | 7.5 |  |
| CCn1c(-c2ccc(NS(=O)(=O)CC)cc2)c(C#N)c2ccc(C(N)=O)cc21 | 55 | 9 |  |
| CCn1c(-c2ccc(NS(=O)(=O)CC)cc2)c(C#N)c2ccccc21 | 40 | 9 |  |
| CCn1c(-c2ccc(NS(=O)(=O)C(C)C)cc2)c(C#N)c2ccc(OC)cc21 | 70 | 0.65 |  |
| CCOC(=O)Nc1ccc(-c2c(C#N)c3ccc(OC)cc3n2CC)cc1 | 41 | 1.3 |  |
| CCn1c(-c2ccc(O)cc2)c(C#N)c2ccc(OC)cc21 | 50 | 6.1 |  |
| CCn1c(-c2ccc(OC)cc2)c([N+](=O)[O-])c2ccc(OC)cc21 |  | > 51 |  |
| CCn1c(-c2ccc([S+](C)[O-])cc2)c(C#N)c2ccc(OC)cc21 (configuration not stated) | 52 | 4 |  |
| CCn1c(-c2ccc(NS(=O)(=O)CC)cc2)c(C#N)c2cc(F)ccc21 | 39 | 0.59 |  |
| CCn1c(-c2ccc(NS(=O)(=O)CC)cc2)c(C#N)c2ccc(OC(F)F)cc21 | 20 | 0.29 | selectivity ratio [6]: 69 |
| CCn1c(-c2ccc(NS(=O)(=O)C(C)C)cc2)c(C#N)c2cc(OC)ccc21 | 36 | 7.4 |  |
| CCn1c(-c2ccc(NS(=O)(=O)C(C)C)cc2)c(C#N)c2ccc(OC(F)F)cc21 | 19 | 0.12 |  |
| CCn1c(-c2ccc(NS(=O)(=O)CC)cc2)c(C#N)c2c(Cl)cccc21 | 55 | 3.5 |  |
| CCOc1ccc2c(C#N)c(-c3ccc(NS(=O)(=O)CC)cc3)n(CC)c2c1 | 42 | 0.53 |  |
| CCn1c(-c2ccc(NS(=O)(=O)CC)cc2)c(C#N)c2ccc(O)cc21 | 55 | 2 |  |
| CCCS(=O)(=O)Nc1ccc(-c2c(C#N)c3ccc(OC(F)F)cc3n2CC)cc1 | 26 | 0.22 |  |
| CCS(=O)(=O)Nc1ccc(-c2c(C#N)c3ccc(OC(F)F)cc3n2CC2CC2)cc1 | 13 | 0.3 |  |
| CCn1c(-c2ccc(OC)cc2)c(C#N)c2ccc(OC)cc21 | > 100 | 4.1 |  |
